This note sets out measurements from ChEMBL document CHEMBL1144531, “Novel selective inhibitors of neutral endopeptidase for the treatment of female sexual arousal disorder” (Bioorg Med Chem, 2007).

Each structure is given as a SMILES string.

One may read the Papp A→B as the apparent permeability from the apical to the basolateral side of a cell layer. Read a high Papp A→B as fast passage. As usually defined, the IC50 is the concentration that gives 50% inhibition. The low end stands for greater potency in that assay, the high end for weaker potency in that assay. What is called half-life is how long it takes for the measured level to halve. Read a low half-life as fast loss. Broadly, the logD is lipophilicity at a set pH, counting ionised and neutral species. Read a low logD as a more hydrophilic compound. For orientation: Papp B→A means how fast a substance crosses the layer from the basolateral side. As usually defined, the Tmax is the time at which the peak concentration occurs.

A short description of data set [1]: Permeability from apical to basolateral side of the Caco-2 cell membrane at pH 7.4. In kind it is ADME, cell-based. Particulars: human, Caco-2, pH 7.4. The method in brief: (§1)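 Caco-2 monolayers; apparent permeability (Papp) measured with pH 7.4 in both apical and basolateral chambers.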
Data set [2] in a line: Inhibition of dog kidney cortex NEP at pH 7.4. More on the design: species or system Canis lupus familiaris.
Data set [3] is described as follows: Half life in rat at 1 mg/kg, iv and 1 mg/kg, po. In kind it is ADME, organism-based. Conditions: in vivo. The method in brief:
(§2)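 Male CD rats, jugular vein cannulated under general anaesthesia; dosed 1 mg/kg iv (tail vein) and po (gavage). Serial 0.2 ml blood samples taken from the cannula into heparin, centrifuged to plasma, stabilised with 0.01 parts 85% phosphoric acid, frozen. Plasma levels measured by LC–MS–MS after C18 solid-phase extraction, with internal standard.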

Data set [4] is described as follows: Fraction unbound ligand in rat at 1 mg/kg, iv and 1 mg/kg, po. Particulars: in vivo. The class given is ADME, organism-based. The essentials: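 Fraction unbound in rat plasma measured at 1 µg/ml by equilibrium dialysis against isotonic Krebs–Ringer bicarbonate buffer, pH 7.4.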
Data set [5] addresses T1, Neprilysin (Oryctolagus cuniculus, UniProt P08049).
T1 sequence (P08049 whole entry): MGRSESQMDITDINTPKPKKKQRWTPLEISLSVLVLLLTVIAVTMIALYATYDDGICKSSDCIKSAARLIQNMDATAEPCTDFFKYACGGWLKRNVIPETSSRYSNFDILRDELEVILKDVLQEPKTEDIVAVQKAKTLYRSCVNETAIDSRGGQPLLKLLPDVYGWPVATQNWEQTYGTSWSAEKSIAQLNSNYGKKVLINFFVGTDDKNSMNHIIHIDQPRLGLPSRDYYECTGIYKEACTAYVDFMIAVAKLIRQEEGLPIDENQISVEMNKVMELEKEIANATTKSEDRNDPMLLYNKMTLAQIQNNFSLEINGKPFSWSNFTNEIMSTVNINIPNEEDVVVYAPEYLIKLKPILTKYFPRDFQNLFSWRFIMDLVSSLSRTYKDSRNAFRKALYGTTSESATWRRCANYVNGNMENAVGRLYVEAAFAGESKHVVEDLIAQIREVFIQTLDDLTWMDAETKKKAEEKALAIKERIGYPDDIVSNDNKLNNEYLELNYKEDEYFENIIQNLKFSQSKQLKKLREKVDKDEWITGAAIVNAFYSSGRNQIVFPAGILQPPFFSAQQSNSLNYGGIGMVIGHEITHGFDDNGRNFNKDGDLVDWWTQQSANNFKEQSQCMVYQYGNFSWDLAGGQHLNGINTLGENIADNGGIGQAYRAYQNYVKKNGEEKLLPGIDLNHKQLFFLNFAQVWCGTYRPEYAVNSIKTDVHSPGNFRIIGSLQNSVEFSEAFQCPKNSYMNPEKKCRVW
The experiment in a line: Inhibition of rabbit NEP. The method in brief: (§3)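 Fluorogenic assay with Abz-D-Arg-Arg-Leu-EDDnp as substrate (solution at 50 µM before mixing). Inhibitor is pre-mixed with substrate, and enzyme is added, diluted so that conversion stays at or below ~10% in 1 h. Incubation runs 1 h at 37 °C with shaking in Tris–Cl, then is stopped with phosphoramidon. Read-out is Ex320/Em420. Each IC50 uses a 10-point half-log series in duplicate.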

Data set [6] can be described thus: Distribution coefficient, log D in n-octanol and phosphate buffer at pH 7.4. In kind it is physicochemical.
For a further data set, the species on record is Sus scrofa. The experiment in a line: Inhibition of pig ACE. The essentials:
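Porcine ACE; same format as the NEP assay. Substrate o-aminobenzoyl-Gly-Gly-p-nitro-Phe-Pro-OH, 10 µM final, in 50 mM Tris-Cl pH 7.4 (37 °C) with 300 mM NaCl. Stopped with 2 mM EDTA; fluorescence read-out. IC50 from dilution series.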

Data set [7] is described as follows: Volume of distribution in rat at 1 mg/kg, iv and 1 mg/kg, po. Particulars: in vivo, read-out: Vdss. In kind it is ADME, organism-based. The method in brief: as §2
Data set [8] can be described thus: Oral bioavailability in rat at 1 mg/kg, iv and 1 mg/kg, po. The class given is ADME, organism-based. Particulars: in vivo. The method in brief: as §2
In data set [9] the target is T2, Neprilysin (Rattus norvegicus, UniProt P07861).
T2 sequence (P07861 whole entry): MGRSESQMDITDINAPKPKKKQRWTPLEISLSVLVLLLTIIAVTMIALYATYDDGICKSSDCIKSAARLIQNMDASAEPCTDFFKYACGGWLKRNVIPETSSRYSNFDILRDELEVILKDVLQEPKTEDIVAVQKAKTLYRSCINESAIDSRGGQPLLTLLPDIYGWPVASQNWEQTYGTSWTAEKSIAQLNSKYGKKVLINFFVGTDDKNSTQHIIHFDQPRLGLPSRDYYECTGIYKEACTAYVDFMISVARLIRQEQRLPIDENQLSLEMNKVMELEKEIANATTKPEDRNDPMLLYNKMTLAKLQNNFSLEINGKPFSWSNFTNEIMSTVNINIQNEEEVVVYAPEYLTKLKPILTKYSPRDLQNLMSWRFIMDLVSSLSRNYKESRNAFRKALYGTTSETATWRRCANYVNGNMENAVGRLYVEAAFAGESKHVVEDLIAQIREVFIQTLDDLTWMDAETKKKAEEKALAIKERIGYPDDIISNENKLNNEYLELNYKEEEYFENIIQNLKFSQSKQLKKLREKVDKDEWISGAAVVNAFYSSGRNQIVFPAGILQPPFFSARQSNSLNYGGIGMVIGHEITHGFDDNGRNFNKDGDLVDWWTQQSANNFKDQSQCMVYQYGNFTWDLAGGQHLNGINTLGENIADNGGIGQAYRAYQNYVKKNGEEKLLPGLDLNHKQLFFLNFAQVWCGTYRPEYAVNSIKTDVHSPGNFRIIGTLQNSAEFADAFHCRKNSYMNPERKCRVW
The experiment in a line: Inhibition of rat NEP. The method in brief: as §3

Data set [10] is described as follows: Inhibition of dog kidney cortex NEP at pH 7. More on the design: species or system Canis lupus familiaris.
A short description of data set [11]: Clearance in rat at 1 mg/kg, iv and 1 mg/kg, po. The class given is ADME, organism-based. Conditions: in vivo. The method in brief:
as §2

Data set [12] is described as follows: Permeability from basolateral to apical side of the Caco-2 cell membrane at pH 7.4. Particulars: human, Caco-2, pH 7.4. The class given is ADME, cell-based. The method in brief:
as §1

Data set [13] concerns the target T3, Endothelin-converting enzyme 1 (Homo sapiens) (UniProt P42892).
T3 sequence (whole entry): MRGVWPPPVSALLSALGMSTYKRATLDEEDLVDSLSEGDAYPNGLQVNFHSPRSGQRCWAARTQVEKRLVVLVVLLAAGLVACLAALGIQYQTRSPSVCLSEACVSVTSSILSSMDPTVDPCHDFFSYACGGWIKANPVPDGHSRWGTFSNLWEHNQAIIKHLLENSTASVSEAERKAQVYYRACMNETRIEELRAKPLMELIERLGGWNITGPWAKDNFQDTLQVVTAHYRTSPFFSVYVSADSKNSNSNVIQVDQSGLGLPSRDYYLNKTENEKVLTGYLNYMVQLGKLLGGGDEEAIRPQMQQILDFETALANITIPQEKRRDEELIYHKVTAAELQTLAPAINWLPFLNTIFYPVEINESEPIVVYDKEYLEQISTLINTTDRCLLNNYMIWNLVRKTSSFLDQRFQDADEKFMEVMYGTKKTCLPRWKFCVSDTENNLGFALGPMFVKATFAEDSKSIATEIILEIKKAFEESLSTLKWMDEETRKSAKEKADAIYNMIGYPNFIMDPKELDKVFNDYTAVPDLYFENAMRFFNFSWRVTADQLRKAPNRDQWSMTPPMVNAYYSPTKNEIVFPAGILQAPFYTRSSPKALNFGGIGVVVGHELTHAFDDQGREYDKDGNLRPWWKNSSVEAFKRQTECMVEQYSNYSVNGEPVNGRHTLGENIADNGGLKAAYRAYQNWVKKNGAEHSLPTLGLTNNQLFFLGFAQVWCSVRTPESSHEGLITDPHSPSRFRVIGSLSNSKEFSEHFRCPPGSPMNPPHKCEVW
The experiment in a line: Inhibition of human ECE1. The method in brief:
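Human ECE-1, run like the ACE assay (50 mM Tris-Cl pH 7.4, 300 mM NaCl, EDTA stop), with Big ET-1 as substrate. IC50 from dilution series.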

Data set [14] in a line: Metabolic stability in human liver microsomes at 1 uM. In kind it is ADME, Microsome. The essentials:
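Human liver microsomes, 1 µM compound with 0.5 µM CYP. Reported as first-order compound disappearance half-life.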

Data set [15] is described as follows: Tmax in rat at 1 mg/kg, iv and 1 mg/kg, po. The class given is ADME, organism-based. Conditions: in vivo. The essentials: as §2
Another data set is filed under the species Homo sapiens. The experiment in a line: Protein binding in human plasma at 1 ug/ml by equilibrium dialysis. Conditions: read-out: PPB (converted). On the technique in general: In equilibrium dialysis free small molecules cross a membrane that holds back macromolecules.

In turn, `COCC[C@H](CC1(C(=O)NCCCc2ccc(Cl)cc2)CCCC1)C(=O)O` showed a Papp A→B in data set [1] of 12 ×10⁻⁶ cm/s. For the same compound, the IC50 in [2] is 3.8 nM; against Neprilysin [5], 0.8 nM; at Neprilysin [9] it was 0.6 nM; in data set [10] it was 0.9 nM. The compound also gave a half-life in data set [3] of 1.9 h. In addition, the fraction unbound in data set [4] was 0.083. Moreover, the logD in data set [6] was determined as 1. Further, the Activity (in the data set listed under Sus scrofa; in data set [13]) was above 3 µM throughout. Moreover, the Vd in [7] turned out to be 0.6 L/kg. The bioavailability in data set [8] was 70%. The same compound had a clearance in data set [11] of 3.5 mL/min/kg. In data set [12], this compound displayed an apparent permeability from basolateral to apical (Papp B→A) of 14 ×10⁻⁶ cm/s. For the same compound, the half-life at 1 µM in data set [14] was above 2 h.

Take `COCC[C@H](CC1(C(=O)NC2(CO)Cc3ccccc3C2)CCCC1)C(=O)O`: in data set [1], the Papp A→B was 1 ×10⁻⁶ cm/s. In addition, the values for the half-maximal inhibitory concentration (IC50) in [2] and in data set [10] were 14.2 nM and 5.4 nM, respectively. The Tmax in data set [15] was below 1 h. This compound showed a half-life in data set [3] of 4.8 h. Further, the fraction unbound in data set [4] is 0.088. Besides, the pH-dependent lipophilicity (logD) in data set [6] is -0.2. Also, the Activity (in the data set listed under Sus scrofa; in data set [13]) was above 3 µM each time. Besides, the Vd in data set [7] is 7.5 L/kg. Also, the bioavailability in data set [8] is 109%. The fraction unbound at 1 ug/ml in the data set filed under Homo sapiens was 0.228. For the same compound, in [11], the clearance came out at 18 mL/min/kg. Further, in [12], the Papp B→A was found to be 2.5 ×10⁻⁶ cm/s. Besides, the half-life at 1 µM in [14] is above 2 h.
